Source: paper PMC6612960 (Drug Design, Development and Therapy, 2019)

What was measured:
[1] = tested on: Peripheral blood mononuclear cells (PBMCs); assay: Trypan Blue dye exclusion, PBMCs; assay type: cell-based; conditions: 2 μM, 24 hours, mouse PBMCs
Outline: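 PBMCs from mouse blood isolated by Ficoll density gradient and seeded at 5×10^5 cells/well in 12-well plates in RPMI 1640 with 10% FBS. Treated with test compound (2, 4, 10 μM), PBS or melittin at 37°C for 24 h. Stained with 0.4% Trypan Blue for 5 min, washed three times in PBS and viewed by fluorescence microscopy.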

[2] = tested on: Jurkat cells; assay: Confocal laser scanning microscopy, Jurkat; assay type: cell-based, human; conditions: incubation 30 minutes
Outline: (§1)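 Cells exposed to FITC-labelled peptide for 30 min in the dark, harvested, rinsed three times in PBS and imaged at once by CLSM (488 nm argon excitation for FITC). For mitochondrial co-localisation, cells were then given 30 nM rhodamine 123 for 30 min in the dark, washed and imaged with 488 nm (FITC) and 525 nm (rhodamine 123) laser lines.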

[3] = tested on: K562/MDR cells; assay: Confocal laser scanning microscopy, K562/MDR; assay type: cell-based, human; conditions: incubation 30 minutes
Outline: as §1

[4] = tested on: erythrocytes; assay: Peptide binding assay; assay type: cell-based; conditions: mouse erythrocytes, 30 minutes, 37°C, flow cytometry
Outline: (§2)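 Cells (human lines or mouse erythrocytes) resuspended in PBS at 1×10^6/ml and exposed to FITC-labelled peptide at 37°C for 30 min in the dark. Washed in PBS and read by flow cytometry as mean fluorescence of 10,000 cells. Mean±SEM of three independent experiments.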

[5] = tested on: HEK293 cells; assay: Peptide binding assay; assay type: cell-based, human; conditions: HEK293, 30 minutes, 37°C, flow cytometry
Outline: as §2

[6] = tested on: K562/MDR cells; assay: MTT assay, K562/MDR cells; assay type: cell-based, human; conditions: K562/MDR vs K562
[7] = tested on: Jurkat cells; assay: LDH release, Jurkat; assay type: cell-based, human; conditions: CM4 treatment (3, 9, 30 μM)
Outline: (§3)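 Cells (1×10^5/mL) in RPMI 1640 held 4 h at 37°C, then exposed to peptide at 3, 9 or 30 μM for varying times. PBS and 2% Triton X-100 controls. Cell-free supernatant mixed with tetrazolium salt reagent; formazan read at 490 nm. Leakage % = [(A−C)/(P−C)]×100 (C = PBS, P = Triton). Mean±SEM of four independent experiments.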

[8] = tested on: K562/MDR cells; assay: LDH release, K562/MDR; assay type: cell-based, human; conditions: CM4 treatment (3, 9, 30 μM)
Outline: as §3

[9] = tested on: non-cancer cells; conditions: even at 120 μM; cited from earlier work
[10] = tested on: leukemia cells (K562, THP-1, and U937 cells); conditions: read-out: IC50, anticancer activity in leukemia cells; cited from earlier work

Compound: CC[C@H](C)[C@H](NC(=O)CN)C(=O)NCC(=O)N[C@@H](C)C(=O)N[C@H](C(=O)N[C@@H](CC(C)C)C(=O)N[C@@H](CCCCN)C(=O)N[C@H](C(=O)N[C@@H](CC(C)C)C(=O)N[C@H](C(=O)N[C@H](C(=O)NCC(=O)N[C@@H](CC(C)C)C(=O)N1CCC[C@H]1C(=O)N[C@@H](C)C(=O)N[C@@H](CC(C)C)C(=O)N[C@H](C(=O)N[C@@H](CO)C(=O)N[C@@H](Cc1c[nH]c2ccccc12)C(=O)N[C@H](C(=O)N[C@@H](CCCCN)C(=O)N[C@@H](CCCNC(=N)N)C(=O)N[C@@H](CCCCN)C(=O)N[C@@H](CCCNC(=N)N)C(=O)N[C@@H](CCC(N)=O)C(=O)N[C@@H](CCC(N)=O)C(N)=O)[C@@H](C)CC)[C@@H](C)CC)[C@@H](C)O)[C@@H](C)O)C(C)C)C(C)C [melittin]
- cytotoxicity of PBMCs [1]: 100%

Compound: FITC-myristoyl-CM4: fluorescein isothiocyanate labeled myristoyl-CM4 (GRWKIFKKIEKVGQNIRDGIVKAGPAVAVVGQAATI; not fully specified; FITC, myristoyl, C-terminal amide)
- FITC signal on the cells (CLSM) [2]: stronger than the FITC-CM4 signal
- FITC signal on the cells (CLSM) [3]: stronger than the FITC-CM4 signal
- fluorescence intensity on cells [4]: very weak
- fluorescence intensity on cells [5]: very weak

Compound: COc1cccc2c1C(=O)c1c(O)c3c(c(O)c1C2=O)C[C@@](O)(C(=O)CO)C[C@@H]3O[C@H]1C[C@H](N)[C@H](O)[C@H](C)O1 [doxorubicin]
- resistance of K562/MDR compared with K562 cells [6]: a certain resistence

Compound: GRWKIFKKIEKVGQNIRDGIVKAGPAVAVVGQAATI-NH2 [CM4]
- LDH release [7]: Virtually no LDH was released
- LDH release [8]: Virtually no LDH was released
- cytotoxicity towards non-cancer cells [9]: no cytotoxicity
- IC50 [10]: 20 to 40 µM
